Compounds with a hit are over-represented: about 2.9% of the library has one in this group of screens.
TRPC4 potent – positive allosteric modulators of TRPC4, primary screen, cell-based, mouse TRPC4beta, HEK293 mu-opioid, Fluo-4 calcium. Short transient receptor potential channel 4 (Mus musculus), Q9QUQ5. DAMGO EC20, Fluo-4 Ca2+ flux; hits give high values. B-score at 10 µM. 310,000 compounds, 0.42% hits;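 active means B-score of calcium response area above 5 SD of library B-scores, with initial fluorescence ratio within 5 SD of library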;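 further: B-score of integrated fluorescence ratio over time as area under calcium response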
Target sequence (Q9QUQ5 whole entry, looked up): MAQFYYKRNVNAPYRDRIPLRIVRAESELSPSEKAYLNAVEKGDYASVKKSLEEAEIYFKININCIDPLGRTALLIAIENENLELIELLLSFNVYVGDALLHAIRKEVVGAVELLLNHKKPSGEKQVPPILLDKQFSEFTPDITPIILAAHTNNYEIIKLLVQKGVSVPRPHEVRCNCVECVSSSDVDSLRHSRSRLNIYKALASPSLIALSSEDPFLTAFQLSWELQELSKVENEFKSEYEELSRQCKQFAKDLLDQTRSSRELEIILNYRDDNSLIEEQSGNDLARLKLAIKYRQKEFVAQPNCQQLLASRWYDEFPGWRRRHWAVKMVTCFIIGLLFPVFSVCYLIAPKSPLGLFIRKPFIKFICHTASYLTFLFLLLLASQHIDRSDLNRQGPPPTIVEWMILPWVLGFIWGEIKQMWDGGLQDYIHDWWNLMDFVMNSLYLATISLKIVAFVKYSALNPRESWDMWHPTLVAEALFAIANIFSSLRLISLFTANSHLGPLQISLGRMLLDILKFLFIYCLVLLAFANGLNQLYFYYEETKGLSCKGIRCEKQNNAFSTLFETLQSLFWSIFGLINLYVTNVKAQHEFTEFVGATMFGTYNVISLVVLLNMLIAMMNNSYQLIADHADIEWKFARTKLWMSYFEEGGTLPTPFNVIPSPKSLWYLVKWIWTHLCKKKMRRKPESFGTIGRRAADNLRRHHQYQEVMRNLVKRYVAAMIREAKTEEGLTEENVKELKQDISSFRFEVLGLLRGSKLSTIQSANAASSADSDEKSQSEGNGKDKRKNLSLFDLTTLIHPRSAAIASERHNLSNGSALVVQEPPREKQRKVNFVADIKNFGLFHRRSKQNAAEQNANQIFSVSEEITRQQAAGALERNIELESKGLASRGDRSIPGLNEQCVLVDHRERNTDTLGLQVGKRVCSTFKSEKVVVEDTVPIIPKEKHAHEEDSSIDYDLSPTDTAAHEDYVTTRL
TRPC6 activator – mouse TRPC6 channel activators, primary screen, cell-based, HEK293, membrane potential dye | HEK293-TRPC6 membrane potential dye fluorescence; hits give high values | Short transient receptor potential channel 6 (Mus musculus), Q61143 | B-score at 10 µM | AID 2550, 2010 | 310,000 compounds, 0.13% hits;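 active means B-score of the integrated fluorescence ratio above library mean plus 3 SD, and starting fluorescence ratio within library mean plus 5 SD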;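 further: higher score means more depolarization so channel activation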
TRPC4 inh – inhibitors of mouse TRPC4 channel, primary screen, Fluo4 calcium, HEK293 TRPC4beta/mu-opioid cells; 300,000 compounds, 0.39% hits; DAMGO-evoked Fluo4 calcium flux; hits give low values; Short transient receptor potential channel 4 (Mus musculus), Q9QUQ5; B-score at 10 µM;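 active means B-score over 3 SD under the library average, no early fluorescence shift, positive overall ratio signal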
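Assay system – HEK293 line stably carrying TRPC4beta and mu-opioid receptor · Doses – single dose · Detection – Fluo4 calcium-dye fluorescence, kinetic read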
Kir21 inh – inhibitors of mouse Kir2.1 inward-rectifier potassium channel. HEK293-Kir2.1, FluxOR thallium flux fluorescence; hits give low values. Inward rectifier potassium channel 2 (Mus musculus), P35561. 310,000 compounds, 0.85% hits. B-score at 10 µM;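 active means fluorescence ratio B-score at or below minus 3 SD of library scores, with starting-brightness B-score within 2 SD, cut at about -4.2 in these data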;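 further: channel flux triggered by added potassium and thallium sulfate stimulus; B-score of peak minus minimum fluorescence over baseline after thallium stimulus; more negative B-score means stronger Kir2.1 block with less thallium influx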
TRPC6 inhibitor – mouse TRPC6 channel inhibitors, primary screen, cell-based, HEK293, membrane potential dye; Short transient receptor potential channel 6 (Mus musculus), Q61143; ACh-evoked depolarization; hits give low values; B-score at 10 µM; 310,000 compounds, 1.1% hits;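 active means B-score under library mean minus 3 SD, initial fluorescence not abnormally high, positive integrated signal ratio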;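 further: B-score derived from integrated fluorescence ratio over the kinetic read; more negative B-score means stronger inhibition of depolarization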
TRPC4 agonist – activators of mouse TRPC4 channel, primary screen, Fluo4 calcium, HEK293 TRPC4beta/mu-opioid cells; Short transient receptor potential channel 4 (Mus musculus), Q9QUQ5; AID 2237, 2010; 310,000 compounds, 0.49% hits; Fluo4 calcium fluorescence; hits give high values; B-score at 10 µM;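 active means B-score above 5 SD of library B-scores, and initial fluorescence ratio not above library mean plus 5 SD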;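 further: positive B-score marks a calcium rise read as TRPC4 activation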
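system = HEK293 cells stably co-expressing mouse TRPC4beta and mu-opioid receptor | schedule = Fluo4 dye loading 45 min at room temperature, 110 s recording | measure = B-scored integrated calcium fluorescence ratio | signal = Fluo4 calcium-sensitive dye fluorescence, kinetic, 1 Hz baseline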
HEK293 MPD ctr – parental HEK293 membrane potential modulation, confirmation, counter-screen for TRPC6 modulator project, cell-based | shares compounds with TRPC6 inhibitor | membrane potential dye fluorescence | membrane potential signal change, % at 10 µM | 2,400 compounds, 51% hits | AID 488924, 2010;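 active means membrane potential signal moves up or down beyond 5 SD from buffer-only wells, on both duplicate plates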
HEK293 MPD ctr 2 – parental HEK293 nonspecific activity of TRPC6 modulators, second screen; shares compounds with TRPC6 inhibitor; membrane potential dye fluorescence; after compound, maximal acetylcholine stimulation; inhibition, % at 10 µM; 2,400 compounds, 14% hits;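 active means membrane potential signal drops by more than 5 SD from the mean control signal, in both duplicate plates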;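 further: plate controls were acetylcholine ECmax control wells for no effect and buffer only wells for full effect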
TRPC4/MOR mod – TRPC4 modulation by TRPC6 hit compounds, confirmation, selectivity assay for TRPC6 modulator project, cell-based, HEK293 TRPC4/mu-opioid, membrane potential dye, mouse; AID 488927, 2010; membrane potential fluorescence; shares compounds with TRPC6 inhibitor; percent change from control (negative = decrease, positive = increase), % at 10 µM; 2,400 compounds, 69% hits;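 active means membrane potential signal moved up or down beyond 5 SD of buffer control wells, in both duplicate plates, actives on both sides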;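 further: plate controls were assay buffer wells for no effect and DAMGO maximal-effect wells for full effect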
TRPC4 ctr inh 2 – second selectivity test of TRPC6 modulators against mouse TRPC4; shares compounds with TRPC6 inhibitor; inhibition, % at 10 µM; 2,400 compounds, 55% hits; HEK293 TRPC4/mu-opioid, membrane potential dye fluorescence; stimulated with maximal-effect DAMGO;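 active means drop in membrane potential signal beyond 5 SD of the control wells in both duplicate plates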;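 further: TRPC4 counter screen for TRPC6 hits run under conditions tuned for TRPC6 not TRPC4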
TRPC6 block conf – mouse TRPC6 channel inhibitors, confirmation, HEK293 cells, membrane potential dye, duplicate; 3,300 compounds, 43% hits; AID 488960, 2010; inhibition, % at 10 µM; ACh-evoked depolarization; shares compounds with TRPC6 inhibitor;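 active means fluorescence ratio falls more than 5 SD below the full-stimulation control mean, in both duplicate runs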;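 further: integrated fluorescence ratio of peak minus minimum over baseline after agonist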
TRPC6 act conf – mouse TRPC6 channel activators, confirmation, HEK293 cells, membrane potential dye, duplicate. shares compounds with TRPC6 inhibitor. 2,800 compounds, 11% hits. activation, % at 10 µM. HEK293-TRPC6 membrane potential dye fluorescence, FDSS;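 active means ratio signal rise beyond 5 SD above unstimulated control wells' mean, seen in both duplicate runs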;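 further: plate controls were buffer EC0 wells for no effect and acetylcholine ECmax response for full effect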
Active calls of the source: *; i = inactive; . = not tested or not shown.

SMILES	TRPC4 potent	TRPC6 activator	TRPC4 inh	Kir21 inh	TRPC6 inhibitor	TRPC4 agonist	HEK293 MPD ctr	HEK293 MPD ctr 2	TRPC4/MOR mod	TRPC4 ctr inh 2	TRPC6 block conf	TRPC6 act conf
CCN(CC)CCCC(C)NC(=O)c1c(NC(=O)c2ccccc2)sc2c1CCCC2 (stereo unspecified)	i	i	i	0.65	-6.12*	i	i	i	-19.5%*	81.0%*	60.0%*	i
Cc1ccc(C(=O)c2cc([N+](=O)[O-])ccc2N2CCOCC2)c(C)c1	i	i	i	2.22	-5.4*	i	i	i	i	i	i	i
COc1ccc(/C=N/OC/C(O)=C(\C#N)c2nc3ccccc3[nH]2)cc1OC	i	i	i	-0.01	i	i	.	.	.	.	.	.
COc1ccc(CCNc2ncnc3[nH]ncc23)cc1OC	i	i	i	1.65	i	i	.	.	.	.	.	.
O=C(Cn1cnc2ccccc2c1=O)NC1CCS(=O)(=O)C1 (stereo unspecified)	i	i	i	-0.53	i	i	.	.	.	.	.	.
CCOc1cc(S(=O)(=O)N2CCN(C(=O)c3ccco3)CC2)ccc1F	22*	i	i	-0.05	-5.7*	i	i	i	42.0%*	i	37.5%*	.
c1ccc(CN2CCN(Cc3nnc(-c4ccccc4)o3)CC2)cc1	i	i	i	-0.57	-5.64*	i	i	66.5%*	11.0%*	i	64.0%*	.
O=C(NCc1ccccc1)C1COc2ccccc2O1 (stereo unspecified)	i	i	i	0.19	i	i	.	.	.	.	.	.
CN(CCC#N)C(=O)COC(=O)c1cc(Cl)cc(Cl)c1N	i	i	i	-1.24	i	i	.	.	.	.	.	.
N=c1c(C(=O)NCc2ccco2)cc2c(=O)n3ccccc3nc2n1C1CCCC1	i	i	i	-0.18	-5.3*	i	-71.5%*	i	-32.5%*	37.0%*	45.5%*	i

Bioassay records (PubChem BioAssay)
